# According to ChEMBL document CHEMBL4689842, “EUbOPEN Chemogenomics Library wave 1” (2021):
# How the values were obtained:
# Assay type in all cases: toxicity, cell-based
# Fibroblast [1] = assay: Multiplex assay against human fibroblast
# Summary of the method: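 Phenotypes for tubulin, mitochondrial mass and membrane permeability are expressed as per cents of healthy-nucleus cells. Cells were stained live at seeding with Hoechst33342, BioTracker Green Microtubule Cytoskeleton Dye, MitoTracker Red and Annexin V Alexa Fluor 680, then imaged after compound addition on a CQ1 microscope at 37°C and 5% CO2. Machine-learning gating in CellPathfinder separated Hoechst high-intensity objects from normal cells, divided normal cells by nuclear state (healthy, pyknosed, fragmented) and divided pyknosed cells into mitotic or apoptotic.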
# HEK-293T = assay: Incucyte cell viability with HEK293T; settings: human, 10 µM, compound concentration 10 uM; note: filed as whole numbers so only -1 and 0 and 1 occur
# Fibroblast [2] = assay: Incucyte cell viability with human fibroblast; settings: 10 µM, compound concentration 10 uM; note: filed as whole numbers so only -1 and 0 and 1 occur
# U2OS = assay: Incucyte cell viability with U2OS; settings: human, 10 µM, compound concentration 10 uM; note: filed as whole numbers so only -1 and 0 and 1 occur
# [3] = 12 h, 1 µM, compound concentration 1 uM, replicate 1
# [4] = 12 h, 1 µM, compound concentration 1 uM, replicate 2
# [5] = 12 h, 10 µM, compound concentration 10 uM, replicate 1
# [6] = 12 h, 10 µM, compound concentration 10 uM, replicate 2
# [7] = 24 h, 1 µM, compound concentration 1 uM, replicate 1
# [8] = 24 h, 1 µM, compound concentration 1 uM, replicate 2
# [9] = 24 h, 10 µM, compound concentration 10 uM, replicate 1
# [10] = 24 h, 10 µM, compound concentration 10 uM, replicate 2
# [11] = 6 h, replicate number 1, timepoint 6 hours
# [12] = 12 h, replicate number 1, timepoint 12 hours
# [13] = 18 h, replicate number 1, timepoint 18 hours
# [14] = 24 h, replicate number 1, timepoint 24 hours
smiles,measurement,setting,value
COc1cc2c(Nc3ccc(NC(=O)c4ccccc4)cc3)ncnc2cc1OCCCN1CCOCC1,Population Apoptotic (%),Fibroblast [1]; [3],55%
same,Population Fragmented Nuclei (%),Fibroblast [1]; [3],25%
same,Population Healthy Nuclei (%),Fibroblast [1]; [3],53%
same,Population Hoechst High Intensity Objects (%),Fibroblast [1]; [3],35%
same,Population Membrane Permeable-Phenotype (%),Fibroblast [1]; [3],9%
same,Population Mitochondria Different-Phenotype (%),Fibroblast [1]; [3],10%
same,Population Mitotic Cells (%),Fibroblast [1]; [3],44%
same,Population Normal (%),Fibroblast [1]; [3],64%
same,Population Pyknosed Nuclei (%),Fibroblast [1]; [3],20%
same,Population Tubulin-Different-Phenotype (%),Fibroblast [1]; [3],41%
same,Total Cell Count,Fibroblast [1]; [3],470
same,Population Apoptotic (%),Fibroblast [1]; [4],33%
same,Population Fragmented Nuclei (%),Fibroblast [1]; [4],44%
same,Population Healthy Nuclei (%),Fibroblast [1]; [4],46%
same,Population Hoechst High Intensity Objects (%),Fibroblast [1]; [4],30%
same,Population Membrane Permeable-Phenotype (%),Fibroblast [1]; [4],22%
same,Population Mitochondria Different-Phenotype (%),Fibroblast [1]; [4],12%
same,Population Mitotic Cells (%),Fibroblast [1]; [4],66%
same,Population Normal (%),Fibroblast [1]; [4],69%
same,Population Pyknosed Nuclei (%),Fibroblast [1]; [4],8%
same,Population Tubulin-Different-Phenotype (%),Fibroblast [1]; [4],64%
same,Total Cell Count,Fibroblast [1]; [4],97
same,Population Apoptotic (%),Fibroblast [1]; [5],82%
same,Population Fragmented Nuclei (%),Fibroblast [1]; [5],39%
same,Population Healthy Nuclei (%),Fibroblast [1]; [5],49%
same,Population Hoechst High Intensity Objects (%),Fibroblast [1]; [5],19%
same,Population Membrane Permeable-Phenotype (%),Fibroblast [1]; [5],9%
same,Population Mitochondria Different-Phenotype (%),Fibroblast [1]; [5],5%
same,Population Mitotic Cells (%),Fibroblast [1]; [5],17%
same,Population Normal (%),Fibroblast [1]; [5],80%
same,Population Pyknosed Nuclei (%),Fibroblast [1]; [5],11%
same,Population Tubulin-Different-Phenotype (%),Fibroblast [1]; [5],4%
same,Total Cell Count,Fibroblast [1]; [5],250
same,Population Apoptotic (%),Fibroblast [1]; [6],0%
same,Population Fragmented Nuclei (%),Fibroblast [1]; [6],70%
same,Population Healthy Nuclei (%),Fibroblast [1]; [6],27%
same,Population Hoechst High Intensity Objects (%),Fibroblast [1]; [6],41%
same,Population Membrane Permeable-Phenotype (%),Fibroblast [1]; [6],0%
same,Population Mitochondria Different-Phenotype (%),Fibroblast [1]; [6],7%
same,Population Mitotic Cells (%),Fibroblast [1]; [6],100%
same,Population Normal (%),Fibroblast [1]; [6],58%
same,Population Pyknosed Nuclei (%),Fibroblast [1]; [6],2%
same,Population Tubulin-Different-Phenotype (%),Fibroblast [1]; [6],7%
same,Total Cell Count,Fibroblast [1]; [6],82
same,Population Apoptotic (%),Fibroblast [1]; [7],61%
same,Population Fragmented Nuclei (%),Fibroblast [1]; [7],26%
same,Population Healthy Nuclei (%),Fibroblast [1]; [7],47%
same,Population Hoechst High Intensity Objects (%),Fibroblast [1]; [7],46%
same,Population Membrane Permeable-Phenotype (%),Fibroblast [1]; [7],14%
same,Population Mitochondria Different-Phenotype (%),Fibroblast [1]; [7],17%
same,Population Mitotic Cells (%),Fibroblast [1]; [7],38%
same,Population Normal (%),Fibroblast [1]; [7],53%
same,Population Pyknosed Nuclei (%),Fibroblast [1]; [7],26%
same,Population Tubulin-Different-Phenotype (%),Fibroblast [1]; [7],59%
same,Total Cell Count,Fibroblast [1]; [7],391
same,Population Apoptotic (%),Fibroblast [1]; [8],58%
same,Population Fragmented Nuclei (%),Fibroblast [1]; [8],34%
same,Population Healthy Nuclei (%),Fibroblast [1]; [8],42%
same,Population Hoechst High Intensity Objects (%),Fibroblast [1]; [8],41%
same,Population Membrane Permeable-Phenotype (%),Fibroblast [1]; [8],23%
same,Population Mitochondria Different-Phenotype (%),Fibroblast [1]; [8],33%
same,Population Mitotic Cells (%),Fibroblast [1]; [8],41%
same,Population Normal (%),Fibroblast [1]; [8],58%
same,Population Pyknosed Nuclei (%),Fibroblast [1]; [8],24%
same,Population Tubulin-Different-Phenotype (%),Fibroblast [1]; [8],52%
same,Total Cell Count,Fibroblast [1]; [8],85
same,Population Apoptotic (%),Fibroblast [1]; [9],76%
same,Population Fragmented Nuclei (%),Fibroblast [1]; [9],31%
same,Population Healthy Nuclei (%),Fibroblast [1]; [9],55%
same,Population Hoechst High Intensity Objects (%),Fibroblast [1]; [9],22%
same,Population Membrane Permeable-Phenotype (%),Fibroblast [1]; [9],6%
same,Population Mitochondria Different-Phenotype (%),Fibroblast [1]; [9],3%
same,Population Mitotic Cells (%),Fibroblast [1]; [9],24%
same,Population Normal (%),Fibroblast [1]; [9],77%
same,Population Pyknosed Nuclei (%),Fibroblast [1]; [9],13%
same,Population Tubulin-Different-Phenotype (%),Fibroblast [1]; [9],5%
same,Total Cell Count,Fibroblast [1]; [9],248
same,Population Apoptotic (%),Fibroblast [1]; [10],66%
same,Population Fragmented Nuclei (%),Fibroblast [1]; [10],69%
same,Population Healthy Nuclei (%),Fibroblast [1]; [10],25%
same,Population Hoechst High Intensity Objects (%),Fibroblast [1]; [10],32%
same,Population Membrane Permeable-Phenotype (%),Fibroblast [1]; [10],15%
same,Population Mitochondria Different-Phenotype (%),Fibroblast [1]; [10],7%
same,Population Mitotic Cells (%),Fibroblast [1]; [10],33%
same,Population Normal (%),Fibroblast [1]; [10],67%
same,Population Pyknosed Nuclei (%),Fibroblast [1]; [10],5%
same,Population Tubulin-Different-Phenotype (%),Fibroblast [1]; [10],15%
same,Total Cell Count,Fibroblast [1]; [10],77
same,Growth Rate,HEK-293T; [11],0
same,Growth Rate,HEK-293T; [12],0
same,Growth Rate,HEK-293T; [13],0
same,Growth Rate,HEK-293T; [14],0
same,Growth Rate,"Fibroblast [2]; 0 h, replicate number 2, timepoint 0 hours",1
same,Growth Rate,Fibroblast [2]; [11],0
same,Growth Rate,Fibroblast [2]; [12],0
same,Growth Rate,Fibroblast [2]; [13],0
same,Growth Rate,Fibroblast [2]; [14],0
same,Growth Rate,"U2OS; 0 h, replicate number 1, timepoint 0 hours",1
same,Growth Rate,U2OS; [11],1
same,Growth Rate,U2OS; [12],0
same,Growth Rate,U2OS; [13],0
same,Growth Rate,"U2OS; 18 h, replicate number 2, timepoint 18 hours",1
same,Growth Rate,U2OS; [14],0
same,Growth Rate,"U2OS; 24 h, replicate number 2, timepoint 24 hours",1
